High-throughput results as filed in PubChem.
Only some compounds are listed: those with a hit (about 0.85% of all), similar ones and a draw of the others.
CRFR2-BP ag: agonists of CRF-BP/CRF-R2 complex, primary screen, cell-based, HEK293, calcium dye fluorescence, uHTS. activation, % at 13.2 µM. calcium dye fluorescence (FLIPR); percent of saturating CRF peptide response. AID 588473, 2011. 0.46% of 350,000 active;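 active = activation of at least 50%, plus an integration ratio under a set limit after plate pattern correction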
OXTR ag: human OXTR agonists, primary screen, fluorescence, CHO-OTR cells, Fluo-8 calcium | Fluo-8 calcium fluorescence; normalized: DMSO 0%, oxytocin 100% | 0.32% of 320,000 active | AID 2435, 2010 | Oxytocin receptor (Homo sapiens), P30559 | activation, % at 3 µM;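 active = activation above the mean of all tested compounds plus 3 SD, cutoff set per screening run, cut at about 20% in these data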;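 also: peak over basal fluorescence ratio from a 100 s FLIPR kinetic read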
Target sequence (P30559 whole entry, looked up): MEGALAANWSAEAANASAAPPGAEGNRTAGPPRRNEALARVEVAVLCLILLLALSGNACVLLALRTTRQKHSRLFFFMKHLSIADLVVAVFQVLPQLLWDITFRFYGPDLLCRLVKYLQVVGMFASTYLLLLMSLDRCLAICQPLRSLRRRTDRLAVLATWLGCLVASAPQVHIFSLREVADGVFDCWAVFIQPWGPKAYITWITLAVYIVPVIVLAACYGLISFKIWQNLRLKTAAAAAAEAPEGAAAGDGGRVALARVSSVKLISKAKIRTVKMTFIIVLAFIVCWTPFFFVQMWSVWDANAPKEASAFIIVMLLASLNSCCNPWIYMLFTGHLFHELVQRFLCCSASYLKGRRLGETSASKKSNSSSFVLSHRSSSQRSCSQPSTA
V1R ag counter: agonists of human V1a receptor, primary screen, counter-screen for OXTR agonist project, fluorescence, CHO-V1R cells; Vasopressin V1a receptor (Homo sapiens), P37288; Fluo-8 calcium fluorescence, agonist mode; 0% DMSO, 100% 3 nM vasopressin; activation, % at 3 µM; 0.25% of 320,000 active; AID 2797, 2010;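 active = activation above the mean activation of all tested compounds plus 3 SD, per screening run, cut at about 20% in these data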;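 also: signal is peak over basal fluorescence ratio across a 100 second FLIPR read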
zfTRPN1 agonist: zebrafish TRPN1 channel agonists, primary screen, cell-based, HEK293, calcium fluorescence; 0.18% of 220,000 active; activation, % at 3 µM; HEK293 zebrafish TRPN1-YFP, Fluo-8 calcium fluorescence; 100% = response to 87 µM carbachol; AID 1424, 2008;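 active = activation above its plate's cutoff, the mean activation of test wells on that plate plus 3 SD, cut at about 19% in these data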
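Material: zebrafish TRPN1-YFP in HEK293 cells. Doses: one dose of 3 µM, 0.3% DMSO. Incubation: dye 1 h 37 °C plus 30 min RT. Measured by: intracellular calcium fluorescence with Fluo-8.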
OXTR potentiator: human OXTR potentiators, primary screen, fluorescence, CHO-OTR cells, Fluo-8 calcium; activation, % at 3 µM; 0.061% of 320,000 active; Fluo-8 calcium fluorescence, potentiator mode; 0% = oxytocin EC15, 100% = EC100; Oxytocin receptor (Homo sapiens), P30559;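 active = activation above that plate's cutoff, the mean activation of tested compounds plus 3 SD, cut at about 6.6% in these data, passing the limit was not always enough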
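System: human OTR in CHO cells / Also added: sub-maximal oxytocin, roughly EC15 / Control set: EC15 oxytocin low, 75 nM oxytocin high / Schedule: 6 min compound pre-incubation at room temperature, 100 s kinetic read / Compound: single-point 3.0 µM / Replication: singlicate / Technique: Fluo-8 calcium dye fluorescence / Read-out basis: % activation of max/min ratio relative to oxytocin controls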
TRPML3 ag: human TRPML3 channel agonists, primary screen, cell-based, HEK293 TRPML3-YFP, Fluo-8 calcium fluorescence, 3 µM; Mucolipin-3 (Homo sapiens), Q8TDD5; activation, % at 3 µM; 100% = the carbachol control signal; 0.29% of 220,000 active;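 active = activation above its plate's cutoff, the mean activation of the plate's test wells plus 3 SD, cut at about 12% in these data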
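Material: HEK293 cells stably carrying human TRPML3-YFP; compound dosing: single dose, 3 µM final nominal compound, 0.3% DMSO final; incubation: 1-h 37 °C dye load, 5-s basal, 120-s post-compound reads; technique: Fluo-8 intracellular calcium fluorescence, excitation 470-495 nm, emission 515-575 nm; read-out basis: percent activation from peak-to-basal fluorescence ratio, scaled between DMSO and carbachol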
Of the large screens only hits and unclear results are named; the others gave an inactive call.

CC1CCCCN1S(=O)(=O)c1ccc(C(=O)Nc2nnc(-c3ccccc3Cl)o2)cc1 (configuration not stated)	none
O=C(C=Cc1ccccc1)c1cccs1	none (no result: OXTR ag, V1R ag counter, zfTRPN1 agonist, OXTR potentiator, TRPML3 ag)
O=C(COC(=O)C1C2CC3OC(=O)C1C3C2)Nc1ccc(Br)cc1 (configuration not stated)	none (no result: zfTRPN1 agonist, TRPML3 ag)
CS(=O)(=O)Nc1ccc2c(c1)[C@H]1C[C@H](CC(=O)NCc3ccccc3)O[C@H](CO)[C@H]1O2	none (no result: OXTR ag, V1R ag counter, zfTRPN1 agonist, OXTR potentiator, TRPML3 ag)
CN(CCC#N)C(=O)COC(=O)c1c2c(nc3ccccc13)/C(=C\c1ccco1)CC2	none (no result: OXTR ag, V1R ag counter, zfTRPN1 agonist, OXTR potentiator, TRPML3 ag)
CC(C)(C)S(=O)(=O)/C(C#N)=N/Nc1ccc(Cl)cc1	zfTRPN1 agonist 21
CCCCCCN1C=CC(=C/C=C(\C#N)C(=O)OCC)C=C1	CRFR2-BP ag 247, OXTR ag 177, V1R ag counter 149, zfTRPN1 agonist 65, TRPML3 ag 55
CCc1noc(C)c1C(=O)Nc1nnc(C(CC)CC)s1	none (no result: zfTRPN1 agonist, TRPML3 ag)
CN(C)c1ccc(/C=C/c2nc3ccccc3c(=O)n2-c2ccc(C(=O)O)cc2)cc1	OXTR ag 77, V1R ag counter 82 (no result: zfTRPN1 agonist, TRPML3 ag)
Cc1cc2nc3s/c(=C/c4ccc(-c5ccccc5C(=O)O)o4)c(=O)n3c2cc1C	CRFR2-BP ag 141 (no result: zfTRPN1 agonist, TRPML3 ag)
Cc1cc(C)c2nc(N3C(=O)C(O)=C(C(=O)c4ccco4)C3c3ccco3)sc2c1 (configuration not stated)	none (no result: zfTRPN1 agonist, TRPML3 ag)
Cc1ccccc1CCN(C(=O)c1csnn1)C(C(=O)NC1CCCC1)c1ccco1 (configuration not stated)	none (no result: zfTRPN1 agonist, TRPML3 ag)
CCOc1ccc(S(=O)(=O)Nc2nc3ccccc3nc2-n2ccc(=NC(=O)c3ccccc3C)cc2)cc1	zfTRPN1 agonist 37, TRPML3 ag 14
O=C(NCc1ccco1)c1sc(=S)n2c1[nH]c(=O)c1ccccc12	CRFR2-BP ag 55, OXTR ag 24, V1R ag counter 21
CN(C)c1ccc(C(=O)/C=C/c2ccc(Br)cc2)cc1	none
O=C(N/N=C/c1ccc([N+](=O)[O-])o1)C(=O)Nc1ccc(C(=O)O)cc1	none
CN(C)c1ccc(/C=C2/NC(=O)NC2=O)cc1	none
N=c1c(S(=O)(=O)c2ccccc2)cc2c(=O)n3ccccc3nc2n1Cc1ccco1	CRFR2-BP ag 89
COc1cc(NC(=O)NCCN2CCN(c3ccc(Cl)cc3)CC2)ccc1C	OXTR ag 22, V1R ag counter 35
CCCOc1ccc(C(=O)NC(=S)NNC(=O)c2c(-c3ccccc3)noc2C)cc1	CRFR2-BP ag 145, OXTR ag 93, V1R ag counter 106, zfTRPN1 agonist 99, TRPML3 ag 52
COc1cccc2c1C(=O)c1c(O)c3c(c(O)c1C2=O)C[C@@](O)(C(=O)CO)C[C@@H]3O[C@H]1C[C@H](N)[C@H](O)[C@H](C)O1	CRFR2-BP ag 93, OXTR ag 25, V1R ag counter 23, zfTRPN1 agonist 27
CN=C1SC(CC(=O)NCCc2ccc(OC)c(OC)c2)C(=O)N1C (configuration not stated)	OXTR ag 34, V1R ag counter 47
OC(c1cc(-c2cccc(Cl)c2)nc2ccccc12)C1CCCCN1 (configuration not stated)	none (no result: OXTR ag, V1R ag counter, zfTRPN1 agonist, OXTR potentiator, TRPML3 ag)
O=c1[nH]c2cnn(-c3ccccc3)c2c(=O)n1O	none (no result: OXTR ag, V1R ag counter, zfTRPN1 agonist, OXTR potentiator, TRPML3 ag)
Cc1cc(C)n2[nH]c(=O)cc2n1	none (no result: OXTR ag, V1R ag counter, zfTRPN1 agonist, OXTR potentiator, TRPML3 ag)
COc1ccc(-c2nc3c(c(=O)c4ccccc4n3C)c(=O)n2Cc2ccccc2)cc1	CRFR2-BP ag 53
CC1=NOC(=O)/C1=C\c1ccc(-c2cc(Cl)ccc2Cl)o1	CRFR2-BP ag 116
CCCC1NC(=O)c2cccnc2-n2c1nc1cc(C)cc(C)c1c2=O (configuration not stated)	none (no result: OXTR ag, V1R ag counter, zfTRPN1 agonist, OXTR potentiator, TRPML3 ag)
Cn1c(SCC(=O)N2CC(=O)Nc3ccccc32)nnc1C(F)(F)F	none (no result: OXTR ag, V1R ag counter, zfTRPN1 agonist, OXTR potentiator, TRPML3 ag)
Cc1ccccc1C(=O)Nc1cc(S(=O)(=O)N2CCOCC2)ccc1N1CCN(C)CC1	none (no result: zfTRPN1 agonist, TRPML3 ag)
Cc1onc(-c2ccccc2)c1C(=O)NC(=S)NNC(=O)c1ccccc1O	CRFR2-BP ag 202, OXTR ag 65, V1R ag counter 68, zfTRPN1 agonist 81, TRPML3 ag 55
O=C(Nc1nnc(-c2ccccc2Cl)o1)c1ccc(S(=O)(=O)N2CCCCCC2)cc1	CRFR2-BP ag 54
COc1ccc(-n2c(=O)c(CCC(=O)N3CCN(c4cccc(OC)c4)CC3)nc3ccccc32)cc1	none (no result: OXTR ag, V1R ag counter, zfTRPN1 agonist, OXTR potentiator, TRPML3 ag)
COc1ccc(OC)c(/C=C2\SC(=S)N(Cc3cccnc3)C2=O)c1	CRFR2-BP ag 136
COCCN1C(=O)/C(=C/c2ccc(N3CCCC3)cc2C)SC1=S	CRFR2-BP ag 182
CCC/C(C#Cc1ccc(N(C)C)cc1)=C1/c2ccccc2C(=O)N1c1ccccc1	CRFR2-BP ag 79 (no result: zfTRPN1 agonist, TRPML3 ag)
O=C(O)c1cc(-c2ccc(/C=c3\sc4nc5ccc(Br)cc5n4c3=O)o2)ccc1Cl	none (no result: CRFR2-BP ag, zfTRPN1 agonist, TRPML3 ag)
